Screening data: PubChem, NMMLSC
LAP4-GFP MLPCN = modulators of LAP4-GFP expression in yeast, primary screen, S. cerevisiae, multiplex flow cytometry, MLPCN library | 320,000 compounds, 0.34% hits | GFP response vs DMSO, % at 10 µM | 3 h; median GFP as percent of DMSO wells;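 active = GFP response vs DMSO above a set limit, about the screen mean plus 3 SD, cut at about 150% in these data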
CIT2-GFP yeast = modulators of CIT2-GFP expression in yeast, primary screen, S. cerevisiae, GFP fusion, multiplex flow cytometry, MLPCN library | GFP response vs DMSO, % at 10 µM | S. cerevisiae CIT2-GFP strain, 3 h; 100 means same as DMSO wells | 320,000 compounds, 0.065% hits | AID 2029, 2009;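 active = GFP response relative to DMSO above a set limit, near the screen mean plus 3 SD, cut at about 150% in these data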;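 also: ratio of well median GFP fluorescence to mean of DMSO wells on the plate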
T cell HTS = modulators of CD8 T cell-vesicle binding, primary screen, mouse 2C CD8+ T cells, flow cytometry | 2C CD8+ T cell-vesicle binding; hits give low values | 330,000 compounds, 0.068% hits | AID 2052, 2009 | response (vesicle binding), % at 7 µM;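 active = response, share of CD8 T cells binding vesicles, and their 90th percentile fluorescence all below set limits, cut at about 80% in these data, passing the limit was not always enough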;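 also: values below 100% mean blocked vesicle binding to the CD8+ T cells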
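Also added: QL9-peptide-loaded Drosophila micro-vesicles bearing Ld, ICAM-1 and B7-1; Test system: purified 2C TCR transgenic mouse naive CD8+ T cells; Measured by: cytometric PE anti-B7-1 and Alexa647 anti-CD8 signals after 1% paraformaldehyde fixation; Timing: binding step 1.5 h, 37 °C, antibody labelling 20 min, ice.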
MEP2 TOR yeast = modulators of MEP2-GFP levels in yeast, primary screen, S. cerevisiae, multiplex flow cytometry, MLPCN library. S. cerevisiae MEP2-GFP strain, 3 h; 100% = DMSO control level. GFP response vs DMSO, % at 10 µM. 330,000 compounds, 0.51% hits. AID 2016, 2009;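 active = GFP response versus DMSO above a set limit, roughly screen mean plus 3 SD, cut at about 180% in these data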;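 also: median GFP fluorescence of the barcode-gated MEP2-GFP cells per well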
AGP1 TOR yeast = modulators of AGP1-GFP expression in yeast TOR pathway, primary screen, cell-based, multiplex flow cytometry, S. cerevisiae, MLPCN library; 320,000 compounds, 0.02% hits; 3 h; GFP as percent of DMSO wells; GFP response vs DMSO, % at 10 µM; AID 2066, 2009;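 active = GFP response relative to DMSO above a set limit, near screen average plus 3 SD, cut at about 150% in these data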;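 also: median GFP channel fluorescence of the gated AGP1 strain per well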
RPL19A TOR yeast = RPL19A-GFP expression modulators in yeast, primary screen, cell-based, S. cerevisiae, multiplex flow cytometry, MLPCN; S. cerevisiae RPL19A-GFP strain, 3 h; hits give low values; percent response vs DMSO, % at 10 µM; 330,000 compounds, 0.3% hits; AID 2025, 2009;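 active = percent response vs DMSO below 50%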;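 also: median channel GFP fluorescence of the barcoded RPL19A-GFP strain; lower means less RPL19A-GFP as with rapamycin TOR inhibition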
LAP4-GFP pick2 = LAP4-GFP expression modulators in yeast, confirmation, cell-based, second cherry pick, flow cytometry. shares compounds with LAP4-GFP MLPCN. S. cerevisiae LAP4-GFP strain, 3 h. GFP response vs DMSO, % at 10 µM. 590 compounds, 20% hits. AID 2621, 2010;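 active = GFP signal as percent of the solvent control above about 150%, meaning raised reporter expression, limit read from the data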
MEP2-GFP pick2 = modulators of MEP2-GFP levels in yeast, confirmation, S. cerevisiae, flow cytometry GFP, second cherry picks; shares compounds with LAP4-GFP MLPCN; S. cerevisiae MEP2-GFP strain, 3 h; GFP response vs DMSO, % at 10 µM; 590 compounds, 10% hits; AID 2622, 2010;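 active = GFP signal above 150% of the solvent control wells, that is a rise of more than half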;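 also: median channel GFP fluorescence of all gated yeast cells per well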
RPL19A-GFP pick2 = RPL19A-GFP modulators in TOR pathway yeast, confirmation, cell-based, S. cerevisiae, flow cytometry, second cherry pick | shares compounds with LAP4-GFP MLPCN | S. cerevisiae RPL19A-GFP strain, 3 h; hits give low values; 100% means same as DMSO wells | GFP response vs DMSO, % at 10 µM | 590 compounds, 3% hits;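 active = under 65% GFP response relative to DMSO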;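 also: median GFP channel fluorescence per well over the all cells gate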
CIT2-GFP pick2 = modulators of CIT2-GFP expression in yeast, confirmation, flow cytometry, second cherry pick, single plex | shares compounds with LAP4-GFP MLPCN | S. cerevisiae CIT2-GFP strain, 3 h; DMSO control wells read 100% | GFP response vs DMSO, % at 10 µM | 590 compounds, 8% hits | AID 2624, 2010;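 active = GFP response vs DMSO above about 150%, limit read from the data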;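 also: median green fluorescence per well over all gated yeast cells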
AGP1 GFP CP2 = AGP1-GFP expression modulators, hit retest, confirmation, cell-based, flow cytometry, S. cerevisiae, cherry pick set 2. shares compounds with LAP4-GFP MLPCN. S. cerevisiae AGP1-GFP strain, 3 h. percent response vs DMSO, % at 10 µM. 590 tested, under 10 active. AID 2643, 2010;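 active = over 150 percent of DMSO response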;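 also: median GFP channel fluorescence over all cells without mother daughter split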
s288c autofluor = compound autofluorescence in yeast s288c, dose response, artefact control for yeast TOR pathway GFP screen, s288c strain; shares compounds with LAP4-GFP MLPCN; S. cerevisiae s288c, 520 nm autofluorescence, flow cytometry, 3 h; hits give high values; zero means same as solvent-only cells; fluorescence change (kMESF span) at 33 µM; 610 tested, under 10 active; AID 2757, 2010;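 active = fluorescence span over the dose series, or activity score, above about 33, limit read from the data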
Each line names hits and unclear results; the compound was inactive in the other large screens (follow-up assays come after a bar, where shown). Sampled rows, rich in hits. Any-hit rate of the full collection: about 0.96%.

Cc1onc(-c2c(Cl)cccc2Cl)c1/C(N)=N/OC(=O)C1CC1	none
CC[C@@]1(c2ccccc2OC)ON(c2ccccc2C(F)(F)F)C1=O	none | LAP4-GFP pick2 inactive | MEP2-GFP pick2 inactive | RPL19A-GFP pick2 inactive | CIT2-GFP pick2 inactive | AGP1 GFP CP2 inactive | s288c autofluor inactive
O=C(CC(=O)c1ccccc1)Nc1ccccc1	none | LAP4-GFP pick2 inactive | MEP2-GFP pick2 inactive | RPL19A-GFP pick2 inactive | CIT2-GFP pick2 inactive | AGP1 GFP CP2 inactive
O=C1N(c2ccccc2C(F)(F)F)O[C@]1(c1ccccc1)C1CCCC1	none | LAP4-GFP pick2 inactive | MEP2-GFP pick2 inactive | RPL19A-GFP pick2 inactive | CIT2-GFP pick2 inactive | AGP1 GFP CP2 inactive | s288c autofluor inactive
Cc1c(Cl)cnc(NC(=O)CSc2n[nH]c(N)n2)c1Cl	none
O=c1c2sc(-c3ccccc3)cc2nc2n1CCCCC2	none
COc1ccc(NC2=C(Cl)C(=O)N(CCc3ccccc3)C2=O)cc1	none | s288c autofluor inactive
CC1(c2ccccc2)ON(c2ccccc2C(F)(F)F)C1=O (configuration not stated)	none | LAP4-GFP pick2 inactive | MEP2-GFP pick2 inactive | RPL19A-GFP pick2 inactive | CIT2-GFP pick2 inactive | AGP1 GFP CP2 inactive | s288c autofluor inactive
Cc1ccccc1N1C(=O)C(Cl)=C(N2CCN(c3ccccc3)CC2)C1=O	none (no result: AGP1 TOR yeast) | s288c autofluor inactive
C=CC[C@H](CC(=O)NCCO)C(=O)N[C@@H](COC(=O)[C@@H](CC=C)Cc1ccc(F)cc1)Cc1ccccc1	none
O=c1c2sc(-c3ccccc3)cc2nc2n1CCC2	none | LAP4-GFP pick2 inactive | MEP2-GFP pick2 inactive | RPL19A-GFP pick2 59.3 | CIT2-GFP pick2 inactive | AGP1 GFP CP2 inactive | s288c autofluor inactive
Cc1ccccc1[C@@]1(C)ON(c2ccccc2C(F)(F)F)C1=O	none | LAP4-GFP pick2 inactive | MEP2-GFP pick2 inactive | RPL19A-GFP pick2 inactive | CIT2-GFP pick2 inactive | AGP1 GFP CP2 inactive | s288c autofluor inactive
COc1ccc(NC(=O)CCN2C(=O)c3ccccc3C2=O)c(OC)c1	none
Cc1ccccc1NC(=O)c1c(Cl)nc(C)c(Cl)c1C	none
COC(C[C@@H]1O[C@@H]1[C@H](O)COCc1ccccc1)OC	none
Cc1ccc(C(=O)O/N=C(\N)Cc2ccc([N+](=O)[O-])cc2)c(Cl)c1	none
CC1CC(C)CN(C(=O)COC(=O)CCC(=O)c2cccs2)C1 (configuration not stated)	LAP4-GFP MLPCN 165 | LAP4-GFP pick2 inactive | MEP2-GFP pick2 inactive | RPL19A-GFP pick2 inactive | CIT2-GFP pick2 inactive | AGP1 GFP CP2 inactive
O=C(N/N=C/c1ccncc1)NC12CC3CC(CC(C3)C1)C2	none
C#CCOCCOCCOCCNc1nc(N2CCN(C(=O)CCCCCCCCCCNC(=O)[C@@H](CCC(=O)O)n3cc(CCCCCN)nn3)CC2)nc(N2CCN(C(=O)CCCCCCCCCCNC(=O)[C@H](CO)n3cc(CCCCCN)nn3)CC2)n1	none
CCOc1ccc(NC(=O)CN2C(=O)NC(C)(c3ccc(OC(F)F)cc3)C2=O)cc1 (configuration not stated)	none
C=CCOc1ccccc1CN1CCN(CCc2ccccc2)C(CCO)C1 (configuration not stated)	none
O=C(Nc1ccc(Cl)cc1Cl)c1cccc(N2C(=O)C=CC2=O)c1	LAP4-GFP MLPCN 183.7 | s288c autofluor inactive
COc1cccc(NC(=O)CC(=O)c2ccccc2)c1	none | LAP4-GFP pick2 inactive | MEP2-GFP pick2 inactive | RPL19A-GFP pick2 inactive | CIT2-GFP pick2 inactive | AGP1 GFP CP2 inactive
O=[N+]([O-])c1ccc(-c2ccc(/C=N/Nc3nc(N4CCCC4)nc(N4CCCC4)n3)o2)cc1	none
CCOc1ccc(NC2=C(Cl)C(=O)N(Cc3ccccc3)C2=O)cc1	none | s288c autofluor inactive
C#CCOCCOCCOCCNc1nc(N2CCN(C(=O)CCCCCCCCCCNC(=O)[C@@H](CCSC)n3cc(CCO)nn3)CC2)nc(N2CCN(C(=O)CCCCCCCCCCNC(=O)[C@H](CCCN=C(N)N)n3cc(C[C@@H](C)CC)nn3)CC2)n1	LAP4-GFP MLPCN 152 | LAP4-GFP pick2 inactive | MEP2-GFP pick2 inactive | RPL19A-GFP pick2 inactive | CIT2-GFP pick2 inactive | AGP1 GFP CP2 inactive
NC(=O)C1CCN(C(=O)NC(=O)c2ccccc2)CC1	none
Cc1cccc(CSCc2ccc(C(=O)O)o2)c1	none
O=C(CSc1ccccc1)Nc1ccc2sccc2c1	none
COc1ccc(NC2=C(Cl)C(=O)N(CCc3ccccc3)C2=O)c(OC)c1	none | s288c autofluor inactive
C#CCOCCOCCOCCNc1nc(N2CCN(C(=O)CCCCCCCCCCNC(=O)[C@H](CCCCN)n3cc(CCO)nn3)CC2)nc(N2CCN(C(=O)CCCCCCCCCCNC(=O)[C@H](CCCCN)n3cc(C[C@@H](C)CC)nn3)CC2)n1	LAP4-GFP MLPCN 161 | LAP4-GFP pick2 inactive | MEP2-GFP pick2 152 | RPL19A-GFP pick2 inactive | CIT2-GFP pick2 inactive | AGP1 GFP CP2 inactive | s288c autofluor inactive
Oc1cc(-c2ccncc2)cc2cccnc12	none
